Measured values from ChEMBL document CHEMBL3621072, “Design, Virtual Screening, and Synthesis of Antagonists of αIIbβ3 as Antiplatelet Agents” (J Med Chem, 2015).

Target: T1, Integrin alpha-IIb/beta-3 (Homo sapiens, UniProt P05106+P08514)
Test: Antagonist activity against integrin alpha2bbeta3 in human platelet rich plasma
Procedure, shortened: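 Human platelet-rich plasma, aggregation induced by ADP and followed by Born's light-transmission method. Inhibition of aggregation by the test compound is reported as IC50. Pure enantiomers tested.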

T1 sequence (P05106 27-788 limits assumed): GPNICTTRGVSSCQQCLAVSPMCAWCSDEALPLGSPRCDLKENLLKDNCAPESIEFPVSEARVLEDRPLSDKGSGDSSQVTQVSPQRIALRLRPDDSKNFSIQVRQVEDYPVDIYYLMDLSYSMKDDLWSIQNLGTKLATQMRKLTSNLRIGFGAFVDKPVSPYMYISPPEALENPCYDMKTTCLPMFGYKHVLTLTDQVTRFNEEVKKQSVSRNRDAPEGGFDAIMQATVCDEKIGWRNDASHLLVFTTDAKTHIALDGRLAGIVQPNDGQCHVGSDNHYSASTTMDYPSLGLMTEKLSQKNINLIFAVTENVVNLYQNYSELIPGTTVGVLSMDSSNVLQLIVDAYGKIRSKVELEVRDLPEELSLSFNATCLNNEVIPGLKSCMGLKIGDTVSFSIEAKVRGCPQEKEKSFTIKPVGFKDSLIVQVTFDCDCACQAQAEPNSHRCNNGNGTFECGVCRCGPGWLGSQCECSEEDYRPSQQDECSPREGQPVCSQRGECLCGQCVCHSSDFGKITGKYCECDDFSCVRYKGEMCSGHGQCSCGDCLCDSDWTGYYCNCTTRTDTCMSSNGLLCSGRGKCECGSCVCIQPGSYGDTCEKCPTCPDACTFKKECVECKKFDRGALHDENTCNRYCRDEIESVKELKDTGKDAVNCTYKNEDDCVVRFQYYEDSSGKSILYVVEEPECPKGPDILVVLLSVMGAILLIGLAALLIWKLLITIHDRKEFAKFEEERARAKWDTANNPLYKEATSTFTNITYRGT
T1 sequence (P08514 32-887 limits assumed): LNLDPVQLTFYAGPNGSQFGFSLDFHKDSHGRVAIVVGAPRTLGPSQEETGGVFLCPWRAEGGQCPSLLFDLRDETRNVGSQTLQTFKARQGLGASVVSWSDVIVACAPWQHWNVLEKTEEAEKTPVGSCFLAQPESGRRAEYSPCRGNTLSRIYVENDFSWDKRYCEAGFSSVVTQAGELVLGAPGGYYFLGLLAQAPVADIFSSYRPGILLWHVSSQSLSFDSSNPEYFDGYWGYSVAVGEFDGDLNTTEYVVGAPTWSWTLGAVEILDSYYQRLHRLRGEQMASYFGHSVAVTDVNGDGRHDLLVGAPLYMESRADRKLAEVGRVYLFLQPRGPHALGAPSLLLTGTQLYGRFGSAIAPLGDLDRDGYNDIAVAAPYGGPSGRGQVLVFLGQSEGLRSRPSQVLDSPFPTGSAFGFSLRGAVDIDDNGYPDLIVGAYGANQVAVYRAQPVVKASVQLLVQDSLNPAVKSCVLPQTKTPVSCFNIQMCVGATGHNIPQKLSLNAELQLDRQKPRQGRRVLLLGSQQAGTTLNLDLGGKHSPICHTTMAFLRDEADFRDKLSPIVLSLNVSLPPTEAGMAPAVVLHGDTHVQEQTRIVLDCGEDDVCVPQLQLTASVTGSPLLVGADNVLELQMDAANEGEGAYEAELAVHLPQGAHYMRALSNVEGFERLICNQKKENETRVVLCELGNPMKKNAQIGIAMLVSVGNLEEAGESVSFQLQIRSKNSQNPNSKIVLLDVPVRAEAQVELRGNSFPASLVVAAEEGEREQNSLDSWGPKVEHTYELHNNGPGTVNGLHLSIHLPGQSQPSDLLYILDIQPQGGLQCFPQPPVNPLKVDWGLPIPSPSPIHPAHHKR
T1 sequence (P08514 891-1039 limits assumed): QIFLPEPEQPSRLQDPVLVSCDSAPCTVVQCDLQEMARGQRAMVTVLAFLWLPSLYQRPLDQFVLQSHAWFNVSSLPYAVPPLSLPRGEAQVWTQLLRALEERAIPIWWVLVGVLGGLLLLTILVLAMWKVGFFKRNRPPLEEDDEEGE

SMILES | IC50 [nM]
N=C(N)c1ccc2cc(OC(=O)c3ccc(N=C(N)N)cc3)ccc2c1 [NAFAMOSTAT] | 12500
CCc1nn2c(=O)cc(N3CCNCC3)nc2s1 | 13000

Target: T1, Integrin alpha-IIb/beta-3
Test: Inhibition of FITC-labeled fibrinogen binding to integrin alpha2bbeta3 closed form in human washed platelets
Procedure, shortened: (§1)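 Suspension of washed human platelets; αIIbβ3 binding of fluorescein isothiocyanate-labeled fibrinogen (FITC-Fg) measured, inhibition by test compound expressed as IC50. Pure enantiomers tested.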

IC50 [nM] | SMILES
3.8 | O=C(Nc1ccc2nc(N3CCNCC3)[nH]c(=O)c2c1)C1CCNCC1
5 | NCCC(=O)Nc1ccc2nc(N3CCNCC3)[nH]c(=O)c2c1
2.2 | NCCCC(=O)Nc1ccc2nc(N3CCNCC3)[nH]c(=O)c2c1

Target: T1, Integrin alpha-IIb/beta-3
Test: Inhibition of FITC-labeled fibrinogen binding to integrin alpha2bbeta3 open form in human washed platelets
Procedure, shortened: as §1

IC50 [nM] | SMILES
0.22 | O=C(CCNC(=O)c1ccc2c(c1)CNCC2)NC[C@H](NS(=O)(=O)c1ccccc1)C(=O)O
79 | CCCCS(=O)(=O)N[C@H](CNC(=O)CCNC(=O)c1ccc2c(c1)CNCC2)C(=O)O
0.96 | O=C(CCNC(=O)c1ccc2c(c1)CNCC2)NC[C@@H](NS(=O)(=O)c1ccccc1)C(=O)O
62 | CCCCS(=O)(=O)N[C@@H](CNC(=O)CCNC(=O)c1ccc2c(c1)CNCC2)C(=O)O
